Assay results from PMC8148061 (Acta Pharmaceutica Sinica. B, 2020).
Like-named read-outs stand apart in the source and are kept apart here.

Tests used:
Bcr-Abl^T315I = Bcr-Abl^T315I (Homo sapiens, UniProt P00519+P11274, T315I); experiment: Western blot degradation study in Ba/F3 cells expressed Bcr-Abl^T315I; type: cell-based; conditions: 24 h treatment, Western blot
K562 = experiment: Antiproliferation cell assay; type: cell-based, human; conditions: read-out: Cellular inhibition IC50 K562
Method in brief: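 K562 (ATCC) cells were grown in RPMI-1640 with 10% FBS, penicillin, streptomycin and 2 mmol/L glutamine at 37 °C in humidified CO2. Log-phase cells were seeded at ~3000/well, rested overnight, then exposed to test compound or vehicle for 72 h (10 mmol/L DMSO stocks). CCK-8 was read as OD450−OD650, with viability normalised to no-cell blank and vehicle wells. IC50 came from concentration–response curve fitting, mean ± SD.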

Ba/F3 Bcr-Abl^WT = experiment: Antiproliferation cell assay; type: cell-based; conditions: read-out: Cellular inhibition IC50 Ba/F3 Bcr-Abl^WT
Ba/F3 Bcr-Abl^T315I = experiment: Antiproliferation cell assay; type: cell-based; conditions: read-out: Cellular inhibition IC50 Ba/F3 Bcr-Abl^T315I

Compound	DR against Ba/F3 Bcr-Abl^T315I (%) 100 nmol/L (Bcr-Abl^T315I)	DR against Ba/F3 Bcr-Abl^T315I (%) 300 nmol/L (Bcr-Abl^T315I)	IC50 (K562; 72 h, CCK-8, mean ± SD)	IC50 (Ba/F3 Bcr-Abl^WT; 72 h, CCK-8, mean ± SD)	IC50 (Ba/F3 Bcr-Abl^T315I; 72 h, CCK-8, mean ± SD)	IC50 (K562; Homo sapiens, K562, 72 h)	IC50 (Ba/F3 Bcr-Abl^WT; Mus musculus, BaF3, 72 h)	IC50 (Ba/F3 Bcr-Abl^T315I; Mus musculus, BaF3, 72 h)
3-((1H-Pyrazolo[3,4-b]pyridin-5-yl)ethynyl)-N-(4-((4-(13-((2-(2,6-dioxopiperidin-3-yl)-1,3-dioxoisoindolin-4-yl)amino)-13-oxotridecyl)piperazin-1-yl)methyl)-3-(trifluoromethyl)phenyl)-4-methylbenzamide [7s]	−7.20%	45.61%	57.8 ± 19.5 nM	61 ± 1.7 nM	114 ± 29.9 nM	–	–	–
Cc1ccc(C(=O)Nc2ccc(CN3CCN(CCOCCOCCC(=O)Nc4cccc5c4CN(C4CCC(=O)NC4=O)C5=O)CC3)c(C(F)(F)F)c2)cc1C#Cc1cnc2[nH]ncc2c1 (stereo not shown) [7b, 3-((1H-Pyrazolo[3,4-b]pyridin-5-yl)ethynyl)-N-(4-((4-(2-(2-(3-((2-(2,6-dioxopiperidin-3-yl)-1-oxoisoindolin-4-yl)amino)-3-oxopropoxy)ethoxy)ethyl)piperazin-1-yl)methyl)-3-(trifluoromethyl)phenyl)-4-methylbenzamide]	−9.18%	−4.21%	–	–	–	4 ± 0.6 nM	65.3 ± 30.2 nM	287 ± 23 nM
Cc1ccc(C(=O)Nc2ccc(CN3CCN(CCOCCOCCOc4cccc5c4C(=O)N(C4CCC(=O)NC4=O)C5=O)CC3)c(C(F)(F)F)c2)cc1C#Cc1cnc2[nH]ncc2c1 (stereo not shown) [7c, 3-((1H-Pyrazolo[3,4-b]pyridin-5-yl)ethynyl)-N-(4-((4-(2-(2-(2-((2-(2,6-dioxopiperidin-3-yl)-1,3-dioxoisoindolin-4-yl)oxy)ethoxy)ethoxy)ethyl)piperazin-1-yl)methyl)-3-(trifluoromethyl)phenyl)-4-methylbenzamide]	−15.62%	9.98%	–	–	–	3.2 ± 0.1 nM	22.4 ± 10.2 nM	212 ± 101 nM
Cc1ccc(C(=O)Nc2ccc(CN3CCN(CCOCCOCCC(=O)N[C@H](C(=O)C4C[C@H](O)C[C@H]4C(=O)NCc4ccc(-c5scnc5C)cc4)C(C)(C)C)CC3)c(C(F)(F)F)c2)cc1C#Cc1cnc2[nH]ncc2c1 (stereo partly drawn) [7d, 3-((1H-Pyrazolo[3,4-b]pyridin-5-yl)ethynyl)-N-(4-((4-(2-(2-(3-(((2S)-1-((2R,4S)-4-hydroxy-2-((4-(4-methylthiazol-5-yl)benzyl)carbamoyl)cyclopentyl)-3,3-dimethyl-1-oxobutan-2-yl)amino)-3-oxopropoxy)ethoxy)ethyl)piperazin-1-yl)methyl)-3-(trifluoromethyl)phenyl)-4-methylbenzamide]	−18.26%	−10.51%	–	–	–	31 ± 0.1 nM	337 ± 6.1 nM	981 ± 24.9 nM
Cc1ccc(C(=O)Nc2ccc(CN3CCN(CCOCCOCCNC(=O)[C@H](CC(C)C)NC(=O)[C@@H](O)[C@H](N)Cc4ccccc4)CC3)c(C(F)(F)F)c2)cc1C#Cc1cnc2[nH]ncc2c1 [7e, 3-((1H-Pyrazolo[3,4-b]pyridin-5-yl)ethynyl)-N-(4-((4-((11S,14S,15R)-15-amino-14-hydroxy-11-isobutyl-10,13-dioxo-16-phenyl-3,6-dioxa-9,12-diazahexadecyl)piperazin-1-yl)methyl)-3-(trifluoromethyl)phenyl)-4-methylbenzamide]	−14.92%	11.17%	–	–	–	58.6 ± 11.4 nM	240 ± 75.4 nM	2310 ± 424 nM
Cc1ccc(C(=O)Nc2ccc(CN3CCN(CCOCCOCCC(=O)NC45CC6CC(CC(C6)C4)C5)CC3)c(C(F)(F)F)c2)cc1C#Cc1cnc2[nH]ncc2c1 [7f, 3-((1H-Pyrazolo[3,4-b]pyridin-5-yl)ethynyl)-N-(4-((4-(2-(2-(3-(adamantan-1-ylamino)-3-oxopropoxy)ethoxy)ethyl)piperazin-1-yl)methyl)-3-(trifluoromethyl)phenyl)-4-methylbenzamide]	−5.26%	11.72%	–	–	–	> 10000 nM	> 10000 nM	> 10000 nM
Cc1ccc(C(=O)Nc2ccc(CN3CCN(CCOCCC(=O)Nc4cccc5c4C(=O)N(C4CCC(=O)NC4=O)C5=O)CC3)c(C(F)(F)F)c2)cc1C#Cc1cnc2[nH]ncc2c1 (stereo not shown) [7g, 3-((1H-Pyrazolo[3,4-b]pyridin-5-yl)ethynyl)-N-(4-((4-(2-(3-((2-(2,6-dioxopiperidin-3-yl)-1,3-dioxoisoindolin-4-yl)amino)-3-oxopropoxy)ethyl)piperazin-1-yl)methyl)-3-(trifluoromethyl)phenyl)-4-methylbenzamide]	−11.43%	28.39%	–	–	–	3.5 ± 0.5 nM	20.7 ± 2.4 nM	67.5 ± 3.2 nM

The remaining lines, values ahead:

DR against Ba/F3 Bcr-Abl^T315I (%) 100 nmol/L (Bcr-Abl^T315I)	DR against Ba/F3 Bcr-Abl^T315I (%) 300 nmol/L (Bcr-Abl^T315I)	IC50 (K562; 72 h, CCK-8, mean ± SD)	IC50 (Ba/F3 Bcr-Abl^WT; 72 h, CCK-8, mean ± SD)	IC50 (Ba/F3 Bcr-Abl^T315I; 72 h, CCK-8, mean ± SD)	IC50 (K562; Homo sapiens, K562, 72 h)	IC50 (Ba/F3 Bcr-Abl^WT; Mus musculus, BaF3, 72 h)	IC50 (Ba/F3 Bcr-Abl^T315I; Mus musculus, BaF3, 72 h)	Compound
−22.44%	−19.45%	–	–	–	11.4 ± 7.3 nM	19.9 ± 4.2 nM	95.4 ± 37.4 nM	Cc1ccc(C(=O)Nc2ccc(CN3CCN(CCOCCOCCOCCOCCC(=O)Nc4cccc5c4C(=O)N(C4CCC(=O)NC4=O)C5=O)CC3)c(C(F)(F)F)c2)cc1C#Cc1cnc2[nH]ncc2c1 (stereo not shown) [7i, 1-(4-(4-(3-((1H-Pyrazolo[3,4-b]pyridin-5-yl)ethynyl)-4-methylbenzamido)-2-(trifluoromethyl)benzyl)piperazin-1-yl)-N-(2-(2,6-dioxopiperidin-3-yl)-1,3-dioxoisoindolin-4-yl)-3,6,9,12-tetraoxapentadecan-15-amide]
−23.27%	21.17%	–	–	–	2.8 ± 0.4 nM	14.3 ± 0.3 nM	60.1 ± 0.3 nM	Cc1ccc(C(=O)Nc2ccc(CN3CCN(CCOCCOCCOCCOCCOCCC(=O)Nc4cccc5c4C(=O)N(C4CCC(=O)NC4=O)C5=O)CC3)c(C(F)(F)F)c2)cc1C#Cc1cnc2[nH]ncc2c1 (stereo not shown) [7j, 1-(4-(4-(3-((1H-Pyrazolo[3,4-b]pyridin-5-yl)ethynyl)-4-methylbenzamido)-2-(trifluoromethyl)benzyl)piperazin-1-yl)-N-(2-(2,6-dioxopiperidin-3-yl)-1,3-dioxoisoindolin-4-yl)-3,6,9,12,15-pentaoxaoctadecan-18-amide]
19.38%	25.53%	–	–	–	10.5 ± 0.5 nM	107 ± 24.9 nM	306 ± 69.3 nM	Cc1ccc(C(=O)Nc2ccc(CN3CCN(CCOCCOCCOCCOCCOCCOCCC(=O)Nc4cccc5c4C(=O)N(C4CCC(=O)NC4=O)C5=O)CC3)c(C(F)(F)F)c2)cc1C#Cc1cnc2[nH]ncc2c1 (stereo not shown) [7k, 1-(4-(4-(3-((1H-Pyrazolo[3,4-b]pyridin-5-yl)ethynyl)-4-methylbenzamido)-2-(trifluoromethyl)benzyl)piperazin-1-yl)-N-(2-(2,6-dioxopiperidin-3-yl)-1,3-dioxoisoindolin-4-yl)-3,6,9,12,15,18-hexaoxahenicosan-21-amide]
−30.35%	37.19%	–	–	–	2.1 ± 0.9 nM	5.4 ± 0.8 nM	65.8 ± 28.8 nM	Cc1ccc(C(=O)Nc2ccc(CN3CCN(CCC(=O)Nc4cccc5c4C(=O)N(C4CCC(=O)NC4=O)C5=O)CC3)c(C(F)(F)F)c2)cc1C#Cc1cnc2[nH]ncc2c1 (stereo not shown) [7l, 3-((1H-Pyrazolo[3,4-b]pyridin-5-yl)ethynyl)-N-(4-((4-(3-((2-(2,6-dioxopiperidin-3-yl)-1,3-dioxoisoindolin-4-yl)amino)-3-oxopropyl)piperazin-1-yl)methyl)-3-(trifluoromethyl)phenyl)-4-methylbenzamide]
49.84%	48.67%	–	–	–	3 ± 1.2 nM	4.3 ± 0.1 nM	25 ± 10.4 nM	Cc1ccc(C(=O)Nc2ccc(CN3CCN(CCCCC(=O)Nc4cccc5c4C(=O)N(C4CCC(=O)NC4=O)C5=O)CC3)c(C(F)(F)F)c2)cc1C#Cc1cnc2[nH]ncc2c1 (stereo not shown) [7m, 3-((1H-Pyrazolo[3,4-b]pyridin-5-yl)ethynyl)-N-(4-((4-(5-((2-(2,6-dioxopiperidin-3-yl)-1,3-dioxoisoindolin-4-yl)amino)-5-oxopentyl)piperazin-1-yl)methyl)-3-(trifluoromethyl)phenyl)-4-methylbenzamide]
21.64%	30.39%	–	–	–	2.1 ± 0.1 nM	4.2 ± 0.3 nM	33.4 ± 1.6 nM	Cc1ccc(C(=O)Nc2ccc(CN3CCN(CCCCCC(=O)Nc4cccc5c4C(=O)N(C4CCC(=O)NC4=O)C5=O)CC3)c(C(F)(F)F)c2)cc1C#Cc1cnc2[nH]ncc2c1 (stereo not shown) [7n, 3-((1H-Pyrazolo[3,4-b]pyridin-5-yl)ethynyl)-N-(4-((4-(6-((2-(2,6-dioxopiperidin-3-yl)-1,3-dioxoisoindolin-4-yl)amino)-6-oxohexyl)piperazin-1-yl)methyl)-3-(trifluoromethyl)phenyl)-4-methylbenzamide]
3.61%	63.47%	–	–	–	14 ± 4.5 nM	4.5 nM	21.8 ± 8.3 nM	Cc1ccc(C(=O)Nc2ccc(CN3CCN(CCCCCCCCC(=O)Nc4cccc5c4C(=O)N(C4CCC(=O)NC4=O)C5=O)CC3)c(C(F)(F)F)c2)cc1C#Cc1cnc2[nH]ncc2c1 (stereo not shown) [7p, 3-((1H-Pyrazolo[3,4-b]pyridin-5-yl)ethynyl)-N-(4-((4-(9-((2-(2,6-dioxopiperidin-3-yl)-1,3-dioxoisoindolin-4-yl)amino)-9-oxononyl)piperazin-1-yl)methyl)-3-(trifluoromethyl)phenyl)-4-methylbenzamide]
